Values after ≈ are worked out from the molar mass of the structure shown.
Key:
Mus musculus [1] = species: Mus musculus; assay: The concentration inhibiting 50% cell proliferation of murine Splenocytes induced by the mitogen Concanavalin A of mice; type: functional
In short: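 Spleens from C57Bl/6 mice; splenocytes at 4 × 10^5 cells/well in triplicate with Con A 1.7 µg/mL and varying compound concentrations in complete RPMI 1640. 72 h at 37 °C, 5% CO2; [3H]thymidine 0.2 µCi/well during final 18 h; uptake counted by scintillation. IC50 from % inhibition of cpm versus control; mean ± SD of ≥3 experiments.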

B16 [2] = assay: Cytotoxicity, ability to inhibit viability of murine resting lymphocytes, murine B16 melanoma cells and human K562 erythroleukemia cells by 50% by […]; type: functional, cell-based; conditions: Mus musculus
In short: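 Murine resting lymphocytes (4 × 10^5 cells/well), murine B16 melanoma and human K562 cells (1 × 10^5 cells/well each) seeded in triplicate with a range of compound concentrations in complete RPMI 1640 (10% inactivated FCS); DMSO stocks at 2 mg/mL diluted at use. MTT added for last 4 h of 48 h culture; formazan dissolved in HCl–2-propanol, OD 570/690 nm; IC50 from % inhibition versus control.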

B16 [3] = assay: Selectivity index was evaluated; type: functional, Mus musculus
In short: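 Ratio of mean IC50 for MTT viability in K562, B16 and resting lymphocytes (averaged over the three) to IC50 for Con A-stimulated splenocyte proliferation.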

Mus musculus [4] = assay: Dose able to reduce by 50% the thickness increase compared to controls by DTH Assay on mice after daily dose by ip route for 6 days; type: functional; conditions: 144 h
In short: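 Female C57Bl/6 mice, 8-9 weeks, primed iv with 1 × 105 SRBC in saline; footpad challenge 5 days later with 1 × 108 SRBC. Compound in Cremophor ELP/ethanol (6.5:3.5) given ip daily for 6 days from priming day at several doses. Footpad swelling by dial micrometer 24 h post-challenge; ED50 = dose halving swelling increase; 10 animals/group, ≥3 experiments.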

Mus musculus [5] = assay: The Toxicity of compound was measured by DTH Assay on mice after giving compound daily by ip route for 6 days at different doses; type: organism-based; conditions: in vivo, 144 h
In short: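 Female C57Bl/6 mice, 8-9 weeks old, were primed iv with 1 × 10^5 SRBC and challenged in the footpad with 1 × 10^8 SRBC five days later. Compound in Cremophor ELP/ethanol (6.5:3.5 v:v) was given ip daily for 6 days from priming. Value is the minimal daily dose causing weight loss, hair ruffling or occasionally death, as mean ± SD of ≥3 experiments, 10 mice/group.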

| Structure (SMILES) | IC50 (Mus musculus [1]) | IC50 (B16 [2]) | Selectivity index (B16 [3]) | ED50 (Mus musculus [4]) | Toxicity (Mus musculus [5]) |
| --- | --- | --- | --- | --- | --- |
| COc1cc(-c2ccc[nH]2)[nH]c1/C=C1/C=C2CCCCC2=N1 | 0.0185 µg/mL (≈ 0.0631 µM) | 0.12 µg/mL (≈ 0.409 µM) | 6 |  |  |
| CC1=N/C(=C\c2[nH]c(-c3ccc(C)[nH]3)cc2OCc2ccccc2)C=C1 | 0.0041 µg/mL (≈ 0.0119 µM) | 0.077 µg/mL (≈ 0.224 µM) |  |  |  |
| CCCCCC1=N/C(=C\c2[nH]c(-c3ccc[nH]3)cc2OC)C=C1 | 0.02 µg/mL (≈ 0.0646 µM) | 0.079 µg/mL (≈ 0.255 µM) | 4 |  |  |
| CCCCCCCCCCCC1=N/C(=C\c2[nH]c(-c3ccc(C(C)=O)[nH]3)cc2OC)C=C1 | 0.1 µg/mL (≈ 0.23 µM) | > 1 µg/mL |  |  |  |
| CCCCCCCCCCCC1=N/C(=C\c2[nH]c(-c3cccs3)cc2OCc2ccccc2)C=C1 | > 1 µg/mL | > 1 µg/mL |  |  |  |
| C1=C(OCc2ccccc2)/C(=C/c2ccc[nH]2)N=C1c1ccc[nH]1 | 0.0153 µg/mL (≈ 0.0485 µM) | 0.181 µg/mL (≈ 0.574 µM) | 12 |  |  |
| CCCCCCCCCCCC1=N/C(=C\c2[nH]c(-c3ccc[nH]3)cc2OCc2ccccc2)C=C1 | 0.0242 µg/mL (≈ 0.0515 µM) | 3.74 µg/mL (≈ 7.96 µM) | 155 | 1.1 mg/kg | 5 mg/kg |
| CCCCCCCCCCCC1=N/C(=C\c2[nH]c(-c3ccc[nH]3)cc2OCC)C=C1 | 0.0018 µg/mL (≈ 0.00442 µM) | 0.193 µg/mL (≈ 0.474 µM) | 107 | 1.2 mg/kg | 2 mg/kg |
| CCCCCCCCCCC1=N/C(=C\c2[nH]c(-c3ccc[nH]3)cc2OCc2ccccc2)C=C1 | 0.013 µg/mL (≈ 0.0285 µM) | 0.97 µg/mL (≈ 2.13 µM) | 75 |  |  |
| CCCCCC1=N/C(=C\c2[nH]c(-c3ccc[nH]3)cc2OCc2ccccc2)C=C1 | 0.0049 µg/mL (≈ 0.0127 µM) | 0.083 µg/mL (≈ 0.215 µM) | 17 |  |  |
| CCCCCCCCCCCCCCCC1=N/C(=C\c2[nH]c(-c3ccc[nH]3)cc2OC)C=C1 | 0.0163 µg/mL (≈ 0.0362 µM) | 1.24 µg/mL (≈ 2.75 µM) | 76 |  |  |
| C1=C/C(=C/c2[nH]c(-c3ccc[nH]3)cc2OCc2ccccc2)N=C1CC1CCCCC1 | 0.0021 µg/mL (≈ 0.0051 µM) | 0.151 µg/mL (≈ 0.367 µM) | 72 |  |  |
| COc1cc(-c2ccc[nH]2)[nH]c1/C=C1/C=CC(CCCCCC(=O)N2CCOCC2)=N1 | > 1 µg/mL | > 1 µg/mL |  |  |  |
| COc1cc(-c2ccc[nH]2)[nH]c1/C=C1/C=CC(CCCCCCF)=N1 | 0.0074 µg/mL (≈ 0.0217 µM) | 0.172 µg/mL (≈ 0.504 µM) | 23 |  |  |
| CC1=N/C(=C\c2[nH]c(-c3ccc[nH]3)cc2OCc2ccccc2)C=C1 | 0.0079 µg/mL (≈ 0.024 µM) | 0.083 µg/mL (≈ 0.252 µM) | 10 |  |  |
| CCCCCCCCCCCC1=N/C(=C\c2[nH]c(-c3cc4cc(Cl)ccc4[nH]3)cc2OC)C=C1 | > 1 µg/mL | > 1 µg/mL |  |  |  |
| COc1cc(-c2ccc[nH]2)[nH]c1/C=C1/C=CC(CCCCCCO)=N1 | 0.0564 µg/mL (≈ 0.166 µM) | 0.787 µg/mL (≈ 2.32 µM) | 14 |  |  |
| CCCCCCCCCCCC1=N/C(=C\c2[nH]c(-c3ccc[nH]3)cc2O)C=C1 | > 1 µg/mL | > 1 µg/mL |  |  |  |
| COC(=O)CCCCCC1=N/C(=C\c2[nH]c(-c3ccc[nH]3)cc2OC)C=C1 | > 1 µg/mL | > 1 µg/mL |  |  |  |
| CCCCCCCCCCCCCC1=N/C(=C\c2[nH]c(-c3ccc[nH]3)cc2OCc2ccccc2)C=C1 | 0.262 µg/mL (≈ 0.526 µM) | 2.78 µg/mL (≈ 5.59 µM) | 11 |  |  |

| Structure (SMILES) | IC50 (Mus musculus [1]) | IC50 (B16 [2]) | Selectivity index (B16 [3]) | ED50 (Mus musculus [4]) | Toxicity (Mus musculus [5]) |
| --- | --- | --- | --- | --- | --- |
| CCCCCCCC1=N/C(=C\c2[nH]c(-c3ccc[nH]3)cc2OCc2ccccc2)C=C1 | 0.0036 µg/mL (≈ 0.0087 µM) | 0.178 µg/mL (≈ 0.43 µM) | 49 |  |  |
| C1=C/C(=C/c2[nH]c(-c3ccc[nH]3)cc2OCc2ccccc2)N=C1Cc1ccccc1 | 0.0065 µg/mL (≈ 0.016 µM) | 0.279 µg/mL (≈ 0.688 µM) | 43 |  |  |
| CCCCCCCCCCCC1=N/C(=C\c2[nH]c(-c3ccc[nH]3)cc2OCCC)C=C1 | 0.0056 µg/mL (≈ 0.0133 µM) | 0.322 µg/mL (≈ 0.764 µM) | 58 | 1 mg/kg | 2 mg/kg |
| CCCCCCCCCCCC1=N/C(=C\c2[nH]c(-c3ccc[nH]3)cc2OC(C)C)C=C1 | 0.0026 µg/mL (≈ 0.00617 µM) | 0.282 µg/mL (≈ 0.669 µM) | 108 |  |  |
| CCCCCCCCCCCC1=N/C(=C\c2[nH]c(-c3cc4ccccc4[nH]3)cc2OC)C=C1 | 0.25 µg/mL (≈ 0.564 µM) | > 1 µg/mL |  |  |  |
| CCCCCCCCCCCC1=N/C(=C\c2[nH]c(-n3cncn3)cc2OC)C=C1 | > 1 µg/mL | > 1 µg/mL |  |  |  |
| CCCCCCCCCCCC1=N/C(=C\c2[nH]c(-c3cc4cc(OC)ccc4[nH]3)cc2OC)C=C1 | 0.128 µg/mL (≈ 0.27 µM) | > 1 µg/mL |  |  |  |
| COc1cc(-c2ccc[nH]2)[nH]c1/C=C1/C=CC(CCCCCC(=O)O)=N1 | > 1 µg/mL | > 1 µg/mL |  |  |  |
| CCCCCCCCCCCC1=N/C(=C\c2ccc(-c3ccc[nH]3)[nH]2)C=C1 | 0.4 µg/mL (≈ 1.1 µM) | 1.22 µg/mL (≈ 3.34 µM) | 3 |  |  |
| COc1cc(-c2ccc[nH]2)[nH]c1/C=C1/C=CC(CCc2ccccc2)=N1 | 0.0075 µg/mL (≈ 0.0218 µM) | 0.299 µg/mL (≈ 0.871 µM) | 40 |  |  |
| CCCCCCCC1=N/C(=C\c2[nH]c(-c3ccc[nH]3)cc2OC)C=C1 | 0.0056 µg/mL (≈ 0.0166 µM) |  | 29 |  |  |
| CCCCCCCCCCCC1=N/C(=C\c2[nH]c(-c3ccccc3)cc2OC)C=C1 | > 1 µg/mL | > 1 µg/mL |  |  |  |
| CCCCCCCCCCCCCC1=N/C(=C\c2[nH]c(-c3ccc[nH]3)cc2OC)C=C1 | 0.0014 µg/mL (≈ 0.00332 µM) | 0.282 µg/mL (≈ 0.669 µM) | 201 | 0.8 mg/kg | 1.5 mg/kg |
| CCCCCCCCCCCC1=N/C(=C\c2[nH]c(C(=O)NCC)cc2OC)C=C1 | > 1 µg/mL | > 1 µg/mL |  |  |  |
| COc1cc(-c2ccc[nH]2)[nH]c1/C=C1/C=CC(CCCCCCCCCCC(=O)O)=N1 | > 1 µg/mL | > 1 µg/mL |  |  |  |
| CCCCCCCCCCCC1=N/C(=C\c2[nH]c(-c3ccc[nH]3)cc2OCCCC)C=C1 |  | 1.51 µg/mL (≈ 3.47 µM) | 133 | 1.5 mg/kg | 3 mg/kg |
| COc1cc(-c2ccc[nH]2)[nH]c1/C=C1/C=CC(CCCCCCCC#N)=N1 | 0.0162 µg/mL (≈ 0.0447 µM) | 0.235 µg/mL (≈ 0.648 µM) | 14 |  |  |
| CCCCCCCCCCC1=N/C(=C\c2[nH]c(-c3ccc[nH]3)cc2OC)C=C1 | 0.0018 µg/mL (≈ 0.00474 µM) | 0.156 µg/mL (≈ 0.411 µM) | 87 |  |  |
| CCCCCCCCCCCC1=N/C(=C\c2[nH]c(-c3ccc[nH]3)cc2OC)C=C1 [UNDECYLPRODIGININE] | 0.002 µg/mL (≈ 0.00508 µM) | 0.106 µg/mL (≈ 0.269 µM) |  | 0.6 mg/kg | 1 mg/kg |

Reference: ChEMBL document CHEMBL1133763, “Synthesis and immunosuppressive activity of novel prodigiosin derivatives” (J Med Chem, 2000)
